Data on 14 compounds can be found in PubChem BioAssay.

Assay [1] in a line: Her2 expression decrease, cell viability multiplex – SKBR3 breast tumor cells, AlphaScreen, ATP viability, primary screen (AID 461;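 active = Her2 level under about 52% in both replicate screens, with viability over 70% of control, limit read from the data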;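 for Her2 level: lower value means less Her2 protein in the cells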;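 for viability: percent of carrier control wells set as 100% viability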). Conditions: SKBR3 Her2 protein level, 18-24 h, measured here: SKBR3 viability, ATP luminescence, at 10 µM. In general terms: Alpha assays give light when donor and acceptor beads are brought close together.
Assay [2] concerns the target Receptor tyrosine-protein kinase erbB-2 (Homo sapiens) (UniProt P04626). The description is as above. The note with it: 18-24 h, at 10 µM, stronger effect = lower value.
A short description of assay [3]: reduced viability of SK-BR-3 breast cancer cells – cell-based, 24 h, human, pilot screen (AID 572;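 active = viability at or below 10% of carrier control in both of two separate runs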;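 note: compound exposure lasted between 18 and 24 h rather than exactly 24 h; 100% = carrier-treated control wells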). Conditions: SK-BR-3 viability, CellTiter-Glo luminescence, at 10 µM, stronger effect = lower value. A general note: Cellular ATP, detected with luciferase, serves as a proxy for viable cell number.
Assay [4] is described as follows: HUVEC growth inhibition – cell-based, human, primary screen (AID 575;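 active = viability at or below 30% in both replicate assays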;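 note: 100% = median of untreated cell wells with 0.1% DMSO on each plate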). The note with it: HUVEC proliferation, CellTiter-Glo luminescence, 72 h; at 10 µM; stronger effect = lower value. In short, it runs like this: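 material = primary HUVEC, no more than 12 passages | input = 1250 cells per well | controls = vehicle and MePR control wells | measured by = CTG luminescence | times = 72 h compound incubation | format = collagen-coated 384-well format | read-out = % viability vs DMSO wells | doses = single 10 µM dose, 0.1% DMSO, from 5x medium stock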

Assay [5] can be described thus: H69AR cell proliferation blockers – human, duplicate replicates, primary screen (AID 580;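 active = viability at or under a set limit in both replicates, limit being median viability minus 3 SD, cut at about 48% in these data, passing the limit was not always enough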;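 note: 100% = mean luminescence of untreated wells and 0% = no signal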). Conditions: H69AR lung tumor cells viability, ATP luminescence, 72 h; at 10 µM; stronger effect = lower value.
Assay [6] is described as follows: MRP1 drug-resistance reversers in H69AR cells – cell-based, doxorubicin co-treatment, pilot screen (AID 601;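 active = viability loss from added drug above about 55%, and viability with drug at most 40%, in both replicates, limit read from the data, passing the limit was not always enough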). The note with it: CellTiter-Glo, 72 h, at 10 µM; for differential viability (reversal): stronger effect = higher value.
A short description of assay [7]: yeast transport mutant growth inhibition pilot in 384-well plates, post-Golgi transport modulator project (AID 636; in the data active = inhibition above about 31%). The note with it: absorbance 615 nm, about 18 h, stronger effect = higher value.
A short description of assay [8]: growth suppression of yeast trafficking mutant, preliminary HTS, modulators of trafficking downstream of Golgi apparatus project, 1536-format plate, OD 615 nm (AID 637). Conditions: yeast transport mutant growth, absorbance 615 nm, 18 h; stronger effect = higher value.
Setting [9] is: H69AR cells + 2 uM doxorubicin, measured here: viability with 2 uM doxorubicin, stronger effect = lower value.
[10] abbreviates: H69AR cells, compound alone cytotoxicity.

Active and inactive are the calls of the source. Cut-off read from the data, not from the text of the source, unless noted: active = inhibition above about 30%; inactive = the rest.

A word on the viability: it is a read-out of living cells in per cent, often relative to untreated cells. The term inhibition denotes the change of the read-out against control, counted positive when it falls.

Receptor tyrosine-protein kinase erbB-2 (Homo sapiens), sequence (P04626 whole entry, looked up): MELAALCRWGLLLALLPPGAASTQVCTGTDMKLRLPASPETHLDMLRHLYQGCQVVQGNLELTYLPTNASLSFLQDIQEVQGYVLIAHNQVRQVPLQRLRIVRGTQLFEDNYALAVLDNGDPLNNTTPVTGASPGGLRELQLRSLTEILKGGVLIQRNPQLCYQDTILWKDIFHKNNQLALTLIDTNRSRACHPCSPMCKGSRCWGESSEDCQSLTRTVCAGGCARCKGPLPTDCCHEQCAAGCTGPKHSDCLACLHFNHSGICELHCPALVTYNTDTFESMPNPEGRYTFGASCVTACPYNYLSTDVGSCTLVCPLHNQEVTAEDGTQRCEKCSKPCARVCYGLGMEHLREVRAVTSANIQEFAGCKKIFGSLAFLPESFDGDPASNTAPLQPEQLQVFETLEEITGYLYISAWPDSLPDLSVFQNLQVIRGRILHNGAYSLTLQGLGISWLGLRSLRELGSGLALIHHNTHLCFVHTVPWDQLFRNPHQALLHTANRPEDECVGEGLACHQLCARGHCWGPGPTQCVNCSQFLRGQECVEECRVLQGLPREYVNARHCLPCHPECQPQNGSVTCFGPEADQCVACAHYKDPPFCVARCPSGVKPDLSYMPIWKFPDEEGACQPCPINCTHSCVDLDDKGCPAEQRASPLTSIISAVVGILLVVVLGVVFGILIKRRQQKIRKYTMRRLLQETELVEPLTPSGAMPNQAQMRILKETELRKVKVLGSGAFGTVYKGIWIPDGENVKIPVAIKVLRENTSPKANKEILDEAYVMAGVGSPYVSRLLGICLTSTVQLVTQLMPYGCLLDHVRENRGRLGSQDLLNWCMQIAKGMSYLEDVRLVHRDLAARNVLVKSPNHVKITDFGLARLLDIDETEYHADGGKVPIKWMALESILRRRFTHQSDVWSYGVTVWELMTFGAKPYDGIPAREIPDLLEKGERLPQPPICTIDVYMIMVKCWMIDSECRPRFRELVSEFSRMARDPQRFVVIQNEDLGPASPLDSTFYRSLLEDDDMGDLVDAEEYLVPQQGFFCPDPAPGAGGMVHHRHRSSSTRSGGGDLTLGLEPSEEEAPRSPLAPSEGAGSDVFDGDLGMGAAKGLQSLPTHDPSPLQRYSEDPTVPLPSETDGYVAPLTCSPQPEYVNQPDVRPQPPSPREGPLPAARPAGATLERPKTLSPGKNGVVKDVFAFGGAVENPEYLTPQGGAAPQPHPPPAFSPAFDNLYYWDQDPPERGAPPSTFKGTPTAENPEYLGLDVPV

Take `COC(=O)Nc1nnc(CCc2ccccc2)s1`: the viability in assay [1] was 115%; in assay [3] it was 115% (inactive); in assay [4], 97.2% (inactive); in assay [5], 95.2% (inactive); in assay [6] (setting [9]) it was 80.3%; in assay [6] (setting [10]) it was 95.2%. The Her2 level in assay [2] was 97.5% (inactive). For the same compound, the differential viability (reversal) in assay [6] (H69AR cells + 2 uM doxorubicin) is 14.9% (inactive). In addition, the inhibition was -7.07% (inactive) in assay [7] and 9.52% (inactive) in assay [8].

Consider `C=CCn1c(SCC(=O)NC23CC4CC(CC(C4)C2)C3)nc(O)cc1=O`, for which the viability in assay [1] was 138%; in assay [3], 138% (inactive); in assay [4], 91.4% (inactive); in assay [5], 92.9% (inactive); in assay [6] (setting [9]) it was 92.2%; in assay [6] (setting [10]), 92.9%. For the same compound, the Her2 level in assay [2] is 108% (inactive). For the same compound, in assay [6] (H69AR cells + 2 uM doxorubicin), the differential viability (reversal) was 0.68% (inactive). The inhibition in assay [7] was -1.18% (inactive); in assay [8], -0.48% (inactive).

`COCCNc1nc(C(C)(C)C)nc2c1nnn2Cc1ccccc1Cl`: the viability in assay [1] is 87%; in assay [3], 87% (inactive); in assay [4], 119% (inactive); in assay [5], 96.1% (inactive); in assay [6] (setting [9]), 94.4%; in assay [6] (setting [10]), 96.1%. Also, the Her2 level in assay [2] was 86.5% (inactive). Also, the differential viability (reversal) in assay [6] (H69AR cells + 2 uM doxorubicin) is 1.67% (inactive). For the same compound, the inhibition in assay [7] is -0.66% (inactive); in assay [8], -3.33% (inactive).

For the compound `Cc1ccc(-c2nc(CS(=O)CC(=O)NCCN(CC(C)C)CC(C)C)c(C)o2)cc1` (stereo not given), the viability in assay [1] was 81%; in assay [3], 81% (inactive); in assay [4] it was 86.4% (inactive); in assay [5] it was 103% (inactive); in assay [6] (setting [9]), 83.6%; in assay [6] (setting [10]), 103%. The Her2 level in assay [2] is 84.5% (inactive). Besides, the differential viability (reversal) in assay [6] (H69AR cells + 2 uM doxorubicin) is 19.8% (inactive). Further, the inhibition in assay [7] was -5.2% (inactive); in assay [8], 0.97% (inactive).

Turning to `O=C(NCCCNC(=O)c1ccccn1)c1ccccn1`, the viability in assay [1] is 106%; in assay [3], 106% (inactive); in assay [4], 79.6% (inactive); in assay [5], 91.5% (inactive); in assay [6] (setting [9]), 92.1%; in assay [6] (setting [10]), 91.5%. In assay [2], the Her2 level was 75% (inactive). In addition, the differential viability (reversal) in assay [6] (H69AR cells + 2 uM doxorubicin) was -0.68% (inactive). Besides, the inhibition in assay [7] was -5.89% (inactive); in assay [8], -3.49% (inactive).

Consider `CCCn1c(C)nc2c(c1=O)c1nc3ccccc3nc1n2CCc1ccccc1`, for which the viability was 98% in assay [1]; 98% (inactive) in assay [3]; 102% (inactive) in assay [4]; 88.5% (inactive) in assay [5]; 91.9% in assay [6] (setting [9]); 88.5% in assay [6] (setting [10]). In addition, the Her2 level in assay [2] is 103% (inactive). For the same compound, in assay [6] (H69AR cells + 2 uM doxorubicin), the differential viability (reversal) was -3.46% (inactive). Further, the inhibition in assay [7] is -4.42% (inactive); in assay [8], 0.5% (inactive).

Regarding `Cc1ccc(-c2nc3ncccc3o2)cc1NC(=O)c1ccco1`, the viability was 97.5% in assay [1]; 97.5% (inactive) in assay [3]; 100% (inactive) in assay [4]; 99.2% (inactive) in assay [5]; 91.3% in assay [6] (setting [9]); 99.2% in assay [6] (setting [10]). The Her2 level in assay [2] is 76.5% (inactive). Further, the differential viability (reversal) in assay [6] (H69AR cells + 2 uM doxorubicin) is 7.96% (inactive). In addition, the inhibition in assay [7] was -6.76% (inactive); in assay [8], -2.62% (inactive).

`O=C(NCC1CCCO1)C1CCCN(Cc2cnn(-c3ccccc3)c2-n2cccc2)C1` (stereo not given): the viability in assay [1] was 83.5%; in assay [3] it was 83.5% (inactive); in assay [4] it was 83.4% (inactive); in assay [5], 85.2% (inactive); in assay [6] (setting [9]), 44.5%; in assay [6] (setting [10]) it was 85.2%. Also, the Her2 level in assay [2] is 124% (inactive). In addition, the differential viability (reversal) in assay [6] (H69AR cells + 2 uM doxorubicin) was 40.7% (inactive). The inhibition in assay [7] was -1.45% (inactive); in assay [8] it was -8.33% (inactive).

For the compound `Cc1nn(C)c(C)c1S(=O)(=O)N1CCCC(C(=O)N2CCN(c3ccc(Cl)cc3)CC2)C1` (stereo not given), the viability in assay [1] is 102%; in assay [3], 102% (inactive); in assay [4], 87.7% (inactive); in assay [5], 88.3% (inactive); in assay [6] (setting [9]), 69%; in assay [6] (setting [10]), 88.3%. Also, the Her2 level in assay [2] is 70% (inactive). Further, in assay [6] (H69AR cells + 2 uM doxorubicin), the differential viability (reversal) is 19.3% (inactive). The inhibition in assay [7] was -2.43% (inactive); in assay [8], 3.49% (inactive).

On to `Cc1cccn2c(=O)c3cc(C#N)c(=NC(=O)c4cccnc4)n(CC4CCCO4)c3nc12` (stereo not given), for which the viability in assay [1] is 92.5%; in assay [3], 92.5% (inactive); in assay [4] it was 94.4% (inactive); in assay [5], 71.1% (inactive); in assay [6] (setting [9]), 44.1%; in assay [6] (setting [10]) it was 71.1%. Further, the Her2 level in assay [2] is 108% (inactive). The differential viability (reversal) in assay [6] (H69AR cells + 2 uM doxorubicin) is 27% (inactive). The inhibition in assay [7] is -1.18% (inactive); in assay [8], -9.35% (inactive).

For the compound `CCCCS(=O)(=O)NC1=NCN(C2CCN(Cc3ccccc3)CC2)CN1`, the viability in assay [1] was 116%; in assay [3], 116% (inactive); in assay [4], 91.5% (inactive); in assay [5], 111% (inactive); in assay [6] (setting [9]) it was 101%; in assay [6] (setting [10]), 111%. For the same compound, the Her2 level in assay [2] was 98.5% (inactive). Besides, the differential viability (reversal) in assay [6] (H69AR cells + 2 uM doxorubicin) was 9.66% (inactive). Besides, the results for the inhibition in assay [7] and in assay [8] were -2.7% (inactive) and -2.22% (inactive), respectively.

In the case of `CN(C)C(=O)CSc1nnc([C@H](Cc2c[nH]c3ccccc23)NC(=O)OC(C)(C)C)o1`, the viability in assay [1] was 104%; in assay [3], 104% (inactive); in assay [4], 94.9% (inactive); in assay [5], 94.6% (inactive); in assay [6] (setting [9]), 94.6%; in assay [6] (setting [10]), 94.6%. Besides, in assay [2], the Her2 level is 96.5% (inactive). The differential viability (reversal) in assay [6] (H69AR cells + 2 uM doxorubicin) is 0.01% (inactive). The inhibition in assay [7] is -3.68% (inactive); in assay [8] it was 5.57% (inactive).

In the case of `CCOC(=O)c1[nH]c2ccccc2c1NC(=O)C(C)(C)C`, the viability was 102% in assay [1]; 102% (inactive) in assay [3]; 80.6% (inactive) in assay [4]; 96.6% (inactive) in assay [5]; 94.2% in assay [6] (setting [9]); 96.6% in assay [6] (setting [10]). The Her2 level in assay [2] was 96% (inactive). Besides, the differential viability (reversal) in assay [6] (H69AR cells + 2 uM doxorubicin) was 2.35% (inactive). For the same compound, the inhibition in assay [7] was -5.33% (inactive); in assay [8] it was 1.67% (inactive).

In the case of `Cc1csc2nc(CNC(=O)c3ccco3)cn12`, the viability in assay [1] was 86%; in assay [3], 86% (inactive); in assay [4], 95.6% (inactive); in assay [5] it was 112% (inactive); in assay [6] (setting [9]), 98.5%; in assay [6] (setting [10]), 112%. Further, the Her2 level in assay [2] is 102% (inactive). For the same compound, the differential viability (reversal) in assay [6] (H69AR cells + 2 uM doxorubicin) is 13.9% (inactive). Besides, the inhibition is -1.2% (inactive) in assay [7] and -4.35% (inactive) in assay [8].
